Active and inactive are the calls of the source. The rule behind the calls is not given here.
Tests used:
[1] = Binding affinity to zinc assessed as formation of zinc-compound complex by EGTA fluorescence titration assay
[2] = system: U-937; experiment: Cytotoxicity against human U937 cells after 72 hrs by sulforhodamine B assay; type: functional, cell-based; details: U-937, 72 h
[3] = biological target: T1, Caspase-3 (Homo sapiens) (UniProt P42574); experiment: Inhibition of 6xHis-tagged recombinant caspase 3 expressed in Escherichia coli BL21 (DE3) at 10 uM after 30 mins in absence of zinc ion
T1 sequence (whole entry): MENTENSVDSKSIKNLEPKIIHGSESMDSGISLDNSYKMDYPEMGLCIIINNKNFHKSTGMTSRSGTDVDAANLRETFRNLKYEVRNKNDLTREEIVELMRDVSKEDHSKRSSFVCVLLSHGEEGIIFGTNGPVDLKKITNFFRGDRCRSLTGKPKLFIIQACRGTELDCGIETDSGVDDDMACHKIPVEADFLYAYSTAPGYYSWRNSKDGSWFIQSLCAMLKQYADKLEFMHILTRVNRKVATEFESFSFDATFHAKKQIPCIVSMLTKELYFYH

[4] = system: SK-MEL-5; experiment: Zinc chelating activity in human SK-MEL-5 cells assessed as appearance of punctate cytoplasmic staining pattern at 25 uM after 1 hr by immunofluorescent staining-based confocal microscopy; type: functional, cell-based
In short: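 Live SK-MEL-5 cells incubated 1 hour with 25 μM fluorescent derivative, washed with phenol red-free medium, incubated 2 further hours; DNA stained with SYBR green; imaged by multiphoton confocal microscopy for subcellular, punctate cytoplasmic fluorescence.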

[5] = biological target: T1, Caspase-3 (Homo sapiens); experiment: Induction of procaspase 3 activation in human SK-MEL-5 cells assessed as caspase 3 cytoplasmic colocalization at 25 uM after 1 hr by immunofluorescent staining-based confocal microscopy in presence of 25 uM caspase 3/7 inhibitor FAM-DEVD-fmk; type: cell-based
In short: (§1)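 Live SK-MEL-5 cells treated with DMSO or compound (25 μM) together with FAM-DEVD-fmk (25 μM), a fluorescent irreversible active-site caspase-3/-7 label, for 1 hour; washed in phenol red-free medium, incubated 2 hours further, then imaged by multiphoton confocal microscopy.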

[6] = biological target: T1, Caspase-3 (Homo sapiens); experiment: Activation of 6xHis-tagged recombinant caspase 3 expressed in Escherichia coli BL21 (DE3) at 50 uM after 30 mins in presence of zinc ion
[7] = biological target: T1, Caspase-3 (Homo sapiens); experiment: Induction of procaspase 3 activation in human SK-MEL-5 cells assessed as caspase 3 cytoplasmic colocalization at 25 uM after 1 hr by immunofluorescent staining-based confocal microscopy; type: cell-based
In short: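 SK-MEL-5 cells given DMSO or 25 μM compound for 1 hour, washed with phenol red-free medium, incubated 2 more hours, fixed, stained with rabbit anti-caspase-3 antibody (recognizes procaspase-3 and caspase-3) plus anti-rabbit Alexa Fluor 647 secondary, mounted and imaged by multiphoton confocal microscopy.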

[8] = system: U-937; experiment: Induction of apoptosis in human U937 cells assessed as early apoptotic cells at 50 uM after 12 hrs by FITC-conjugated annexin V and propidium iodide staining-based flow cytometry; type: functional
In short: (§2)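 U-937 cells incubated with compound at 50 μM or vehicle for 12 hours, then co-stained with propidium iodide and FITC-labeled Annexin V; Annexin V-positive/PI-negative cells scored as early apoptotic.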

[9] = system: U-937; experiment: Induction of apoptosis in human U937 cells assessed as non-viable necrotic cells at 50 uM after 12 hrs by FITC-conjugated annexin V and propidium iodide staining-based flow cytometry; type: functional; in short: as §2
[10] = system: U-937; experiment: Induction of apoptosis in human U937 cells assessed as late apoptotic cells at 50 uM after 12 hrs by FITC-conjugated annexin V and propidium iodide staining-based flow cytometry; type: functional; in short: as §2
[11] = system: U-937; experiment: Induction of apoptosis in human U937 cells assessed as viable cells at 50 uM after 12 hrs by FITC-conjugated annexin V and propidium iodide staining-based flow cytometry; type: functional; details: U-937, 12 h, read-out: Activity; in short: as §2
[12] = biological target: T1, Caspase-3 (Homo sapiens); experiment: Induction of procaspase 3 activation in human SK-MEL-5 cells at 25 uM after 1 hr by immunofluorescent staining-based confocal microscopy in presence of 25 uM caspase 3/7 inhibitor FAM-DEVD-fmk; type: cell-based; in short: as §1

Kd [1] [µM] | SMILES | IC50 [2] [µM] | also measured
0.08 | C=CCc1cccc(/C=N/NC(=O)CN2CCN(Cc3ccncc3)CC2)c1O | 21 | 
> 10 | O=C(CN1CCN(Cc2ccccc2)CC1)N/N=C/c1ccccc1SSc1ccccc1/C=N/NC(=O)CN1CCN(Cc2ccccc2)CC1 | > 100 | 
0.039 | C=CCc1cccc(/C=N/NC(=O)CN2CCN(Cc3cc(OC)ccc3OC)CC2)c1O | 1 | 
> 10 | O=C(CN1CCN(Cc2ccccc2)CC1)N/N=C/c1ccccc1C(=O)O | > 100 | 
> 10 | O=C(CN1CCN(Cc2ccccc2)CC1)N/N=C/c1ccccc1 | > 100 | 
> 10 | Nc1ccccc1/C=N/NC(=O)CN1CCN(Cc2ccccc2)CC1 | > 100 | 
> 10 | O=C(CN1CCN(Cc2ccccc2)CC1)N/N=C/c1ccccc1S | > 100 | 
> 10 | CSc1ccccc1/C=N/NC(=O)CN1CCN(Cc2ccccc2)CC1 | 61 | 
0.052 | C=CCc1cccc(/C=N/NC(=O)CN2CCN(Cc3ccccc3)CC2)c1O [PAC-1] | 4.8 | Activity [8]: 31%; Activity [9]: 0%; Activity [7]: Active; Activity [10]: 11%; Activity [12]: Active; viability at 50 µM [11]: 58%

Further lines, the compound ahead of its results:

SMILES | Kd [1] [µM] | IC50 [2] [µM] | also measured
C=CCc1cc(/C=N/NC(=O)CN2CCN(Cc3ccccc3)CC2)c(O)c(CC=C)c1 | 0.043 | 1.8 | 
C=CCc1cccc(CNNC(=O)CN2CCN(Cc3ccccc3)CC2)c1O | > 10 | 59 | 
O=C(CN1CCN(Cc2ccccc2)CC1)NCc1ccccc1O | > 10 | > 100 | 
COc1ccc(OC)c(CN2CCN(CC(=O)N/N=C/c3ccccc3O)CC2)c1 | 0.065 | 12 | 
C=CCc1cccc(/C=N/NC(=O)CC2CCN(Cc3ccccc3)CC2)c1O | 0.044 | 2.8 | inhibition [3]: Active
C=CCc1cccc(/C=N/NC(=O)CN2CCN(Cc3cccc([N+](=O)[O-])c3)CC2)c1O | 0.045 | 4.6 | 
C=CCc1cccc(/C=N/NC(=O)CN2CCN(Cc3ccc(OC)cc3)CC2)c1O | 0.047 | 2.7 | 
O=C(CN1CCN(Cc2ccccc2)CC1)NCCc1ccccc1O | > 10 | > 100 | 
C=CCc1cccc(/C=N/NC(=O)CN2CCN(Cc3ccccc3)CC2)c1OC | > 10 | 32 | 
C=CCc1cccc(/C=N/N(C)C(=O)CN2CCN(Cc3ccccc3)CC2)c1O | > 10 | 22 | 
C=CCc1cccc(/C=N/NC(=O)CN2CCN(Cc3cccc(Cn4cc(CNC(=O)Cc5c(C)c6cc(S(=O)(=O)O)c(N)cc6oc5=O)nn4)c3)CC2)c1O | 0.061 | 14.8 | Activity [4]: Active; Activity [5]: Active; Activity [6]: 20%; Activity [7]: Active
C=CCc1cccc(/C=N/NC(=O)CN2CCN(Cc3cccnc3)CC2)c1O | 0.062 | 14 | 
O=C(CN1CCN(Cc2ccccc2)CC1)N/N=C/c1ccccc1Cl | > 10 | 57 | 
COC(=O)c1ccccc1/C=N/NC(=O)CN1CCN(Cc2ccccc2)CC1 | > 10 | > 100 | 
C=CCc1cccc(/C=N/NC(=O)CN2CCC(Cc3ccccc3)CC2)c1O | 0.049 | 2.7 | Activity [8]: 41%; Activity [9]: 0%; Activity [10]: 10%; viability at 50 µM [11]: 49%
C=CCc1cccc(/C=N/NC(=O)CN2CCN(Cc3ccc(F)cc3)CC2)c1O | 0.048 | 2 | Activity [8]: 30%; Activity [9]: 0%; Activity [10]: 8%; viability at 50 µM [11]: 62%
C=CCc1cccc(/C=N/NC(=O)CC2CCN(C(=O)OC(C)(C)C)CC2)c1O | 0.048 | 6.5 | inhibition [3]: Active

From ChEMBL document CHEMBL1155195 (J Med Chem, 2009)
